Source: PubChem BioAssay (The Scripps Research Institute Molecular Screening Center)
Only some compounds are listed: those with a hit (about 4.6% of all), similar ones and a draw of the others.
TAAR1 ag: human TAAR1 agonists, primary screen, Fluo-8 calcium fluorescence, CHO RD-HGA16 cells. Trace amine-associated receptor 1 (Homo sapiens), Q96RJ0. vehicle wells 0%, saturating PEA agonist 100%. activation, % at 3 µM. actives 0.99% (n = 360,000). AID 624467, 2012;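 active = activation above the mean activation of all test compounds in the run plus 3 SD, cut at about 38% in these data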
Target sequence (Q96RJ0 whole entry, looked up): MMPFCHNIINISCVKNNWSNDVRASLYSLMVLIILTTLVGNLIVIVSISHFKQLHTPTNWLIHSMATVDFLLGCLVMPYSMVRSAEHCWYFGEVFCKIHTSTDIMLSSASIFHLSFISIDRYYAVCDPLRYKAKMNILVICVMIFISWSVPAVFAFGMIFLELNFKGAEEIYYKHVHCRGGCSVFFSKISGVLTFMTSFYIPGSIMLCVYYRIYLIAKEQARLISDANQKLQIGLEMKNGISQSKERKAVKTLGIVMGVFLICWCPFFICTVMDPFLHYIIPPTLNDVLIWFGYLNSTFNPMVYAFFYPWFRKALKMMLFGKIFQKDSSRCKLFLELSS
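System: CHO RD-HGA16 cells carrying human TAAR1 plus Gα16; Incubation: 17-24 h seeding, 75 min 37 °C dye, 30 min RT; Measured by: Fluo-8 fluorescence, 5 s baseline then 140 s kinetic read; Control set: DMSO and PEA EC100; Replication: single well for each compound.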
TAAR1 antagonist: human TAAR1 antagonists, primary screen, Fluo-8 calcium fluorescence, CHO RD-HGA16 cells; Trace amine-associated receptor 1 (Homo sapiens), Q96RJ0; actives 1.5% (n = 360,000); inhibition, % at 3 µM; antagonist;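 active = inhibition above a per-plate cutoff, the mean inhibition of test compounds on that plate plus 3 SD, cut at about 49% in these data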;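 note: 0% = DMSO plus EC80 beta-PEA response and 100% = DMSO alone without agonist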
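Test system: RD-HGA16 CHO cells with stable hTAAR1 and Gα16 / Probe or stimulus: EC80 β-phenethylamine stimulus / Times: seeding 17-24 h prior, 75-min 37 °C, 30-min RT dye loading / Detection: Fluo-8 calcium-sensitive fluorescence / Read-out basis: % inhibition scaled between DMSO and EC80 PEA controls / Repeats: singlicate, one well per test compound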
CHO parental Ca: ATP-evoked calcium signal inhibitors, parental CHO, primary screen, counter-screen for OX1R antagonist project, cell-based, fluorescence, Fluo-8 calcium dye; parental CHO-K1, ATP-induced calcium, Fluo-8 fluorescence; actives 0.63% (n = 330,000); inhibition, % at 5.6 µM;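 active = inhibition above that plate's mean sample inhibition plus 3 SD, cut at about 26% in these data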;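 note: 0% = ATP-challenged DMSO wells and 100% = DMSO wells without ATP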
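Material – parental CHO cells · Reagent – ATP stimulus · Compound – single nominal dose of 5.6 µM per compound · Detection – Fluo-8 fluorescence · Read-out basis – percent inhibition of calcium signal · Controls – ATP-challenged DMSO wells low, unchallenged DMSO wells high · Repeats – no replicates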
GPR7 antagonist: GPR7 receptor antagonists, primary screen, cell-based, fluorescence, single concentration | GPR7-expressing cells, fluorescence antagonist assay | inhibition, % at 4.4 µM | Neuropeptides B/W receptor type 1 (Homo sapiens), P48145 | AID 1861, 2009 | actives 1.1% (n = 290,000); in the data active = inhibition above about 16%, passing the limit was not always enough;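 note: cells stimulated with the agonist NPW; 0% = agonist with vehicle and 100% = vehicle without agonist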
Target sequence (P48145 whole entry, looked up): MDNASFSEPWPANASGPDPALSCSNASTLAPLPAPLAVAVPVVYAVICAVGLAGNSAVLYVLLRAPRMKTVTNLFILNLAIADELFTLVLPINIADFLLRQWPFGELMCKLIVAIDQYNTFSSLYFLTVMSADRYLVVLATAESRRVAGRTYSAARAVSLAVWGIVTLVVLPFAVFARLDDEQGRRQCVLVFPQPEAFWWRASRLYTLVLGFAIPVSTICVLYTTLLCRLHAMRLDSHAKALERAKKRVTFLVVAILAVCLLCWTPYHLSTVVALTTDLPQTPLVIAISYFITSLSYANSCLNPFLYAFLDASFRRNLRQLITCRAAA
OX1R antag-1: OX1R (HCRTR1) antagonists, primary screen, fluorescence, CHO/OX1R cells, Fluo-8 calcium, orexin A | inhibition, % at 5 µM | AID 434989, 2010 | Fluo-8 calcium fluorescence | actives 0.43% (n = 330,000);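 active = inhibition above its plate's threshold, mean inhibition of all tested compounds on the plate plus 3 SD, cut at about 37% in these data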;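 note: 0% = orexin A challenge wells and 100% = SB-334867-A antagonist wells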
OX1R antag-2: antagonists of human orexin 1 receptor (OX1R) | actives 1.8% (n = 330,000) | inhibition, % at 6.6 µM | Orexin/Hypocretin receptor type 1 (Homo sapiens), O43613 | AID 485270, 2010 | OX1R-expressing cells, FRET antagonist read-out; in the data active = inhibition mostly above about 38%, no sharp cut-off; inactive = mostly below about 40%;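 note: 0% = agonist challenge alone and 100% = reference antagonist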
TAAR1 ag conf: human TAAR1 agonists, retest of hits, confirmation, Fluo-8 calcium fluorescence, CHO RD-HGA16 cells; actives 82% (n = 2,400); AID 651783, 2012; shares compounds with TAAR1 ag; activation, % at 3 µM; scaled: DMSO 0%, maximal phenethylamine 100%;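 active = activation above a cutoff set at the run's mean compound activation plus 3 SD, cut at about 39% in these data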
Ga16 ag counter: nonselective calcium mobilization agonists, CHO-Ga16 cells, counter-screen for hTAAR1 agonist project, cell-based, fluorescence, CHO-Ga16 parental line. shares compounds with TAAR1 ag. Fluo-8 calcium fluorescence; normalized to maximal ATP response, DMSO zero. activation, % at 3 µM. actives 50% (n = 2,400). AID 651787, 2012;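 active = activation above the run cutoff, the mean activation over all tested wells plus 3 SD, cut at about 12% in these data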;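 note: 0% = DMSO wells and 100% = maximal ATP response on the peak over basal ratio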
TAAR1 desensitize: TAAR1 desensitization by agonist hits, confirmation, counter-screen for TAAR1 agonist project, cell-based, fluorescence, tachyphylaxis; shares compounds with TAAR1 ag; CHO RD-HGA16 hTAAR1, Fluo-8 calcium, beta-PEA response inhibition; inhibition, % at 3 µM; actives 46% (n = 2,400); AID 651951, 2012;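 active = inhibition above the run cutoff, the mean inhibition of all test compounds plus 3 SD, cut at about 49% in these data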;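 note: beta-PEA stimulus applied at its EC80; loss of beta-PEA calcium signal after compound pretreatment read as receptor desensitization; 0% = DMSO with beta-PEA at EC80 and 100% = DMSO alone without agonist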
Ga16 nonsel ant: inhibition of ATP-evoked calcium response in CHO-Ga16 cells, counter-screen for TAAR1 agonist project, cell-based, fluorescence; shares compounds with TAAR1 ag; CHO-Ga16 ATP-induced calcium, Fluo-8 fluorescence; inhibition, % at 3 µM; actives 39% (n = 2,400); AID 651952, 2012;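 active = inhibition above the plate's mean compound inhibition plus 3 SD, computed per plate, cut at about 22% in these data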;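 note: 0% = EC80 ATP with DMSO and 100% = DMSO wells without ATP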
Numbers without * were called inactive; . = no result given.

SMILES	TAAR1 ag	TAAR1 antagonist	CHO parental Ca	GPR7 antagonist	OX1R antag-1	OX1R antag-2	TAAR1 ag conf	Ga16 ag counter	TAAR1 desensitize	Ga16 nonsel ant
CCCCN(C(=O)NC(=O)Nc1cccc(C)c1C)S(C)(=O)=O	70*	25	5	17	4	8	58*	19*	18	10
COc1ccc(CN(C)S(=O)(=O)c2nnc(NC(=O)c3ccccc3)s2)cc1OC	3	-39	-9	-15	-8	22	.	.	.	.
OC(c1ccccc1)(c1ccccc1)C1CCN(CCCOc2cccc(F)c2)CC1	45*	40	.	.	.	.	16	10	14	16
CN1CCN(c2ncnc3c2[nH]c2ccc(F)cc23)CC1	10	10	-11	-9	-15	8	.	.	.	.
CCCCn1c(N)c(N(CC)C(=O)c2ccc(Cl)c(Cl)c2)c(=O)[nH]c1=O	6	-21	-3	-2	-16	14	.	.	.	.
CN(C)c1ccc(C=NCC2COc3ccccc3O2)cc1 (centres undefined)	75*	13	1	1	-8	12	82*	4	59*	7
O=C(O)c1ccccc1C(=O)NC1Cc2ccccc2C1	85*	77*	-12	-5	3	1	98*	16*	91*	6
COc1ccc(NC(=O)C(=O)NCC(c2ccco2)N2CCc3ccccc3C2)cc1OC (centres undefined)	56*	-10	-22	.	-40	15	48*	2	16	12
CC(=O)c1c(C)[nH]c(C(=O)NCCc2cccc(C)c2)c1C	52*	-5	-11	6	-17	9	26	7	13	19
CCOc1ccc(NS(=O)(=O)c2ccc(C(=O)N(C)CC(=O)Nc3ccc(OC)cc3)cc2)cc1	2	-11	5	.	-13	20	.	.	.	.
CC(=O)NS(=O)(=O)c1ccc(NC(=O)COc2cccc3c2OC(C)(C)C3)cc1	1	2	1	.	-10	-2	.	.	.	.
CCOP(=O)(c1ccccc1)c1nc(-c2ccccc2Cl)oc1N1CCCCC1 (centres undefined)	48*	-13	24	-13	-25	21	34	7	-20	-3
O=C(NNC(=S)NC(=O)c1ccccc1)c1ccc([N+](=O)[O-])cc1	64*	27	-3	4	-10	4	70*	46*	19	22*
NC(N)=N/N=C/c1ccccc1	63*	89*	3	-8	-3	9	91*	5	94*	7
CC1=C(NCCc2ccccc2)CCC1=O	95*	60*	-18	9	-17	31	103*	4	87*	0
O=c1oc2ccccc2c(NCCc2ccccc2)c1[N+](=O)[O-]	63*	17	-6	12	-15	35	70*	10	13	6
Cc1cc(C)c2c(=O)n(CC(=O)Nc3ccc(Cl)cc3)sc2n1	87*	80*	56*	-8	45*	10	100*	61*	87*	68*
COc1ccc(/C(C)=N/NC(=O)c2nnn(-c3nonc3N)c2-c2cccs2)cc1	46*	-5	0	-25	-10	3	81*	55*	7	-2
Cc1ccc(NC(=O)N2CCCC(c3ccccc3)C2)cc1 (centres undefined)	49*	21	-5	-6	-9	-1	58*	-1	33	3
COc1ccc(NC(=O)c2cc(Br)c(Br)s2)cn1	71*	29	-22	-3	-30	12	49*	42*	36	11
COc1cccc(CN(C(=O)c2ccccc2Cl)C2CCS(=O)(=O)C2)c1 (centres undefined)	2	-4	-5	-9	-22	3	.	.	.	.
O=C(Nc1cccnc1)c1ccc(-c2cc(Cl)ccc2Cl)o1	73*	15	-32	-5	-29	12	40*	43*	40	19
COCc1cc(C)nc(N2CCNCC2)c1C#N	53*	8	-12	-2	-16	6	57*	0	22	3
COc1ccc(CCNC(=O)CC(=O)N/N=C/c2ccc(C(=O)O)cc2)cc1OC	2	-10	-7	-1	-19	9	.	.	.	.
O=C(COc1ccc(Cl)cc1Cl)NC(=S)N1CCCc2ccccc21	51*	-16	-10	-4	1	37	30	6	2	9
SMILES	TAAR1 ag	TAAR1 antagonist	CHO parental Ca	GPR7 antagonist	OX1R antag-1	OX1R antag-2	TAAR1 ag conf	Ga16 ag counter	TAAR1 desensitize	Ga16 nonsel ant
COc1cccc(/C=N/NC(=O)c2nnn(-c3nonc3N)c2-c2cccs2)c1	18	4	8	-4	-8	19	.	.	.	.
Cc1[nH]c2ccccc2c1CN1CCc2ccccc2C1	.	.	-6	-6	3	6	.	4	.	6
CN(C)C1=NC[C@H](Cc2ccccc2)N1CCCC1CCCC1	45*	-15	3	.	-15	16	22	7	20	14
O=C(COC(=O)/C=C/c1ccccc1)Nc1ccc2c(c1)OCCO2	4	-3	-12	.	-8	-1	.	.	.	.
c1ccc2c(c1)ncn2CCN1CCCCC1	18	-7	3	-4	-11	26	.	.	.	.
O=C(Nc1ccccc1O)c1ccc2c(c1)C(=O)N(c1ccccc1)C2=O	3	-17	.	13	.	.	.	.	.	.
O=C(C1CC1)N1CCc2cc(S(=O)(=O)NCc3ccccc3)ccc21	68*	37	4	-9	-16	18	5	8	15	18
CN1C(=O)[C@@H]2[C@@H]3C[C@@H]([C@H]4ON=C(c5ccccc5OCC#N)[C@@H]34)[C@@H]2C1=O	4	-12	-20	-6	-7	2	.	.	.	.
